According to ChEMBL document CHEMBL1122222, “Synthesis and biological activities of the Z isomers of carbapenem antibiotics” (J Med Chem, 1983):
In brackets after ≈: the same amount, converted by molar mass.

Columns and labels:
[1] = target: Beta-lactamase (Serratia marcescens) (UniProt P18539)
Beta-lactamase [2] = target: Beta-lactamase (Proteus vulgaris, UniProt P52664); assay: Beta-lactamase inhibitory activity against cephalosporinase of Proteus vulgaris GN4413; conditions: read-out: I50 (converted)
Beta-lactamase [3] = target: Beta-lactamase (Serratia marcescens, UniProt P18539); assay: Beta-lactamase inhibitory activity against cephalosporinase of Serratia marcescens. TN81; conditions: read-out: I50 (converted)
[4] = target: Beta-lactamase (Staphylococcus aureus) (UniProt P00807)
[5] = target: T1, Beta-lactamase (Proteus mirabilis) (UniProt P30897); conditions: Proteus vulgaris
T1 sequence (whole entry): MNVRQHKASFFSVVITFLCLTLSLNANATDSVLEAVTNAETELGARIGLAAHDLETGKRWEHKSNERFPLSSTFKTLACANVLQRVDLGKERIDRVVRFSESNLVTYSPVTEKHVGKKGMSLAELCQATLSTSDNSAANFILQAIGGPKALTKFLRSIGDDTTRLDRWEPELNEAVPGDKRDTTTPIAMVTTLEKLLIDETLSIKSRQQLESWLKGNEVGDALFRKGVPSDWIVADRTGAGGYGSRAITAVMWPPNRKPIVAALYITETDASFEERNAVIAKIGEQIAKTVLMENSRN

Beta-lactamase [6] = target: Beta-lactamase (Staphylococcus aureus, UniProt P00807); assay: Beta-lactamase inhibitory activity against penicillinase of Staphylococcus aureus 1840; conditions: read-out: I50 (converted)
[7] = In vitro potentiation activity was tested after adding a concentration of […] into the agar plate of ampicillin or cefotiam; show synergistic effect; type: functional
Mus musculus [8] = assay: In vivo synergistic protective effect with cefotiam in mice infected with Proteus vulgaris GN4815 at 1 mg/kg dose given sc; type: functional; conditions: route subcutaneous
Mus musculus [9] = species on record: Mus musculus; assay: Half life in mouse kidney homogenates; type: ADME
Outline: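 Carbapenem at 50 µg/mL incubated in 10% mouse kidney homogenate at 30 °C; residual antibiotic measured at intervals by its β-lactamase-inhibiting activity.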

Mus musculus [10] = assay: Effective does against ip infected Escherichia coli O-111 […] when administered sc; type: functional; conditions: Mus musculus; read-out: ED50
Outline: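 Slc:ICR mice; ED50 calculated by the Reed–Muench method from survival recorded 5 days after infection.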

Staphylococcus aureus = assay: Inhibition of growth of Staphylococcus aureus 308 A-1; type: functional; conditions: Staphylococcus aureus; read-out: MIC
Outline: (§1)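 Agar dilution MIC on Trypticase soy agar; inoculum one loopful of bacterial suspension at 10⁸ cfu/mL.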

[11] = test system: Acinetobacter calcoaceticus; assay: Inhibition of growth of Acinetobacter calcoaceticus. IFO 13006; type: functional, acinetobacter calcoacet; conditions: Acinetobacter calcoaceticus, IFO 13006; read-out: MIC
Outline: as §1

Klebsiella pneumoniae [12] = assay: Beta-lactamase inhibitory activity against penicillinase of Klebsiella pneumoniae. TN1698
Serratia marcescens = assay: Inhibition of growth of Serratia marcescens IFO 12648; type: functional; conditions: Serratia marcescens, IFO 12648; read-out: MIC
Outline: as §1

Klebsiella pneumoniae [13] = assay: Inhibition of growth of Klebsiella pneumoniae DT; type: functional; conditions: Klebsiella pneumoniae; read-out: MIC
Outline: as §1

Mus musculus [14] = assay: In vivo synergistic protective effect with cefotiam in mice infected with Proteus vulgaris GN4815 at 10 mg/kg dose given sc; type: functional; conditions: route subcutaneous
[15] = target: Beta-lactamase (Staphylococcus aureus) (UniProt P00807); remark: listed apart in the source
[16] = target: T1, Beta-lactamase (Proteus mirabilis); conditions: Proteus vulgaris; remark: listed apart in the source
Escherichia coli [17] = assay: Inhibition of growth of Escherichia coli T-7; type: functional; conditions: Escherichia coli; read-out: MIC
Outline: as §1

Enterobacter cloacae = assay: Inhibition of growth of Enterobacter cloacae IFO 12937; type: functional; conditions: Enterobacter cloacae, IFO 12937; read-out: MIC
Outline: as §1

Escherichia coli [18] = assay: MIC against Escherichia coli O-111; type: functional; conditions: Escherichia coli; read-out: MIC
Outline: as §1

Citrobacter freundii = assay: Inhibition of growth of Citrobacter freundii IFO 12681; type: functional; conditions: Citrobacter freundii, IFO 12681; read-out: MIC
Outline: as §1

Proteus mirabilis = assay: Inhibition of growth of Proteus mirabilis IFO 3849; type: functional; conditions: Proteus mirabilis, IFO 3849; read-out: MIC
Outline: as §1

Proteus vulgaris = assay: Inhibition of growth of Proteus vulgaris IFO 3988; type: functional; conditions: Proteus vulgaris, IFO 3988; read-out: MIC
Outline: as §1

Morganella morganii = assay: Inhibition of growth of Proteus morganii IFO 3168; type: functional; conditions: Morganella morganii, IFO 3168; read-out: MIC
Outline: as §1

[19] = target: Beta-lactamase (Serratia marcescens) (UniProt P18539); remark: listed apart in the source
Mus musculus [20] = assay: In vivo synergistic protective effect with cefotiam in mice infected with Proteus vulgaris GN4815 at 100 mg/kg dose given sc; type: functional; conditions: route subcutaneous
Pseudomonas aeruginosa = assay: Inhibition of growth of Pseudomonas aeruginosa IFO 3455; type: functional; conditions: Pseudomonas aeruginosa, IFO 3455; read-out: MIC
Outline: as §1

Mus musculus [21] = assay: In vivo protective effect in mice infected with Proteus vulgaris GN4815 at (dose mg/kg) administered sc; type: functional
[22] = In vitro potentiation activity was tested after adding a concentration of […] into the agar plate of ampicillin; show synergistic effect; type: functional

Beta-lactamase (Proteus vulgaris, UniProt P52664), sequence (P52664 whole entry, looked up): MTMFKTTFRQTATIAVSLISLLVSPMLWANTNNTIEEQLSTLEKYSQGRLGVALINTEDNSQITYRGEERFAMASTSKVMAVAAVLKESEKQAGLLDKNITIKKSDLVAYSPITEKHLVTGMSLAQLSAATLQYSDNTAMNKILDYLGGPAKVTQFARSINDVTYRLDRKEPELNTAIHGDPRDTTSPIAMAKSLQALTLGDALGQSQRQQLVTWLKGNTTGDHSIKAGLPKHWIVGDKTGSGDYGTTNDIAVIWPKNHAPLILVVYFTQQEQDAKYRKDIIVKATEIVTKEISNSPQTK
Beta-lactamase (Staphylococcus aureus, UniProt P00807), sequence (P00807 whole entry): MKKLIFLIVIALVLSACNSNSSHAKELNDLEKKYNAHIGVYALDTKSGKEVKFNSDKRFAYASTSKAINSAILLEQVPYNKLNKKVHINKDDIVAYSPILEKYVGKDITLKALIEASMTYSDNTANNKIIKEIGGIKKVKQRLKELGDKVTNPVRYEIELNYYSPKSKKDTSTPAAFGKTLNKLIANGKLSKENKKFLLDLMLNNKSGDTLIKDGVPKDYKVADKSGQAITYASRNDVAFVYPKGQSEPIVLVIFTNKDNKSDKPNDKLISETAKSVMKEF
Beta-lactamase (Staphylococcus aureus), sequence (P00807 whole entry): as above
Beta-lactamase (Serratia marcescens, UniProt P18539), sequence (P18539 whole entry): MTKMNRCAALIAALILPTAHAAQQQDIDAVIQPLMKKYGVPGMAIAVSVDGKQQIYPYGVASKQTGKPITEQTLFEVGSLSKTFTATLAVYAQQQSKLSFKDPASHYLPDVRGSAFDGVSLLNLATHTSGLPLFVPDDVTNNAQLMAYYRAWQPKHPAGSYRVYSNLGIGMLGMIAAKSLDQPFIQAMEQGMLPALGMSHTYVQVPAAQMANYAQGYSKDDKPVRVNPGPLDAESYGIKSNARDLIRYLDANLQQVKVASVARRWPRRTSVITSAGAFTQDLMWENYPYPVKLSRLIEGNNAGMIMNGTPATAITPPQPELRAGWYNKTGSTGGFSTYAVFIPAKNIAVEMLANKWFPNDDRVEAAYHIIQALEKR
Beta-lactamase (Serratia marcescens), sequence (P18539 whole entry): as above

## CC(=O)N/C=C\[S+]([O-])C1=C(C(=O)O)N2C(=O)[C@@H](C(C)OS(=O)(=O)O)[C@H]2C1 (stereo partly drawn)
[1]
  MIC: 25 µg/mL (≈ 61.2 µM)
Beta-lactamase [2]
  IC50: 0.354 nM
Beta-lactamase [3]
  IC50: 0.752 nM
[4]
  MIC: 50 µg/mL (≈ 122 µM)
[5]
  MIC: 50 µg/mL (≈ 122 µM)
Beta-lactamase [6]
  IC50: 7.52 nM

## CC(=O)N/C=C/[S+]([O-])C1=C(C(=O)[O-])N2C(=O)[C@@H](C(C)(C)OS(=O)(=O)[O-])[C@H]2C1.[Na+].[Na+] (stereo partly drawn)
[7]
  Activity: synergistic effect
Mus musculus [8]
  ED50 at 1 mg/kg: 12.5 mg/kg
Beta-lactamase [2]
  IC50: 0.793 nM
Mus musculus [9]
  T1/2: 22 min
Mus musculus [10]
  ED50: > 100 mg/kg
Staphylococcus aureus
  MIC: 12.5 µg/mL
[11]
  MIC: 25 µg/mL
Klebsiella pneumoniae [12]
  MIC: 6.25 µg/mL
Serratia marcescens
  MIC: 12.5 µg/mL
Klebsiella pneumoniae [13]
  MIC: 12.5 µg/mL
Mus musculus [14]
  ED50 at 10 mg/kg: 8.87 mg/kg
[15]
  MIC: 12.5 µg/mL
[16]
  MIC: 1.56 µg/mL
Beta-lactamase [3]
  IC50: 118 nM
Escherichia coli [17]
  MIC: 12.5 µg/mL
Enterobacter cloacae
  MIC: 25 µg/mL
Escherichia coli [18]
  MIC: 6.25 µg/mL
Citrobacter freundii
  MIC: 12.5 µg/mL
Proteus mirabilis
  MIC: 50 µg/mL
Proteus vulgaris
  MIC: 50 µg/mL
Morganella morganii
  MIC: 50 µg/mL
[19]
  MIC: 6.25 µg/mL
Beta-lactamase [6]
  IC50: 450 nM
Mus musculus [20]
  ED50 at 100 mg/kg: 3.86 mg/kg
Pseudomonas aeruginosa
  MIC: > 100 µg/mL

## CN(C)CCn1nnnc1SCC1=C(C(=O)O)N2C(=O)[C@@H](NC(=O)Cc3csc(N)n3)[C@H]2SC1 [CEFOTIAM]
Mus musculus [21]
  ED50: 35.5 mg/kg

## CC(=O)N/C=C/[S+]([O-])C1=C(C(=O)O)N2C(=O)[C@@H](C(C)(C)O)[C@H]2C1 (stereo in doubt; 20)
[22]
  Activity: synergistic effect
